Sampled rows, rich in hits. Any-hit rate of the full collection: about 5.9%.
Tcruzi prolif = inhibitors of T. cruzi proliferation. T. cruzi beta-gal in NIH3T3, GalScreen luminescence, 90 h. inhibition, % at 8.34 µM. hit rate 5.9% among 77,000. AID 624255;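 active = mean inhibition above about 93%, with at least 55% of replicates each passing it, limit read from the data, passing the limit was not always enough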
IDH1 mut inh = IDH1 R132H (human) inhibition | O75874 | IDH1 R132H reductase, diaphorase/resazurin fluorescence, 60 min | inhibition, % at 10 µM | hit rate 0.18% among 70,000 | AID 624101; in the data active = inhibition above about 34%
Target sequence (O75874 whole entry R132H): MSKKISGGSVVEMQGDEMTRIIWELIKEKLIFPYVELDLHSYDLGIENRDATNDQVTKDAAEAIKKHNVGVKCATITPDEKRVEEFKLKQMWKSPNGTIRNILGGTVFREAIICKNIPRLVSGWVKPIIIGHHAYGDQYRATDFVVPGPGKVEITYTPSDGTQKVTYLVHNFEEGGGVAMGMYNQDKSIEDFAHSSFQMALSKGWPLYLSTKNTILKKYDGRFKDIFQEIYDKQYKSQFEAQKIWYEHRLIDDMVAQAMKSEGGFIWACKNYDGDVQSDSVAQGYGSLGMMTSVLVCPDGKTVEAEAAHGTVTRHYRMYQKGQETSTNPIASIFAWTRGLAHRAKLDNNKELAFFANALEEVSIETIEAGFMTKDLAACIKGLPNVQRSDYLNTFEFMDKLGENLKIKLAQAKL
KDM4C inh = blocks human GASC-1 (KDM4C) demethylase activity. Q9H3R0. GST-KDM4C 2-372, H3K9me3 peptide, LANCE TR-FRET. inhibition, % at 12.5 µM. hit rate 0.15% among 96,000. AID 720574;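 active = mean replicate inhibition above about 25%, with at least 55% of replicates also reaching it, limit read from the data, passing the limit was not always enough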
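System: N-terminal GST-fused human GASC-1 (KDM4C) fragment, residues 2-372 / Amount: 10 nM GST-KDM4C in enzyme reaction / Also added: H3K9me3 peptide with Fe(II)/2OG / Times: 30 min demethylation and 1 h detection at room temperature / Signal: LANCE TR-FRET / Read-out basis: Fall in 671/618 emission ratio as inhibition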
Pf Dd2 inh = blocks growth of Plasmodium falciparum Dd2 parasites; hit rate 2.3% among 94,000; activity change, % at 10 µM; P. falciparum Dd2 growth, SYBR Green, 72 h; active compounds read low; in the data active = activity change below about -80%
Hits are given with their value; ! = not confirmed by another sample.

CCC(Sc1nnc2c(n1)[nH]c1ccccc12)C(=O)Nc1cccc2ccccc12 (stereo not given) was read as IDH1 mut inh inactive.
Screening C[C@@H]1O[C@@H](O[C@@H]2[C@@H](O)[C@H](O[C@@H]3[C@@H](O)[C@H](C)O[C@@H](O[C@H]4[C@H](O[C@H]5CC[C@@]6(C)C(CC[C@]7(C)C6CC=C6[C@@H]8CC(C)(C)CC[C@]8(C(=O)O)CC[C@]67C)[C@]5(C)CO)OC[C@H](O)[C@@H]4O)[C@@H]3O)O[C@H](CO)[C@H]2O[C@@H]2O[C@H](CO)[C@@H](O[C@@H]3OC[C@@H](O)[C@H](O)[C@H]3O)[C@H](O)[C@H]2O)[C@H](O)[C@H](O)[C@H]1O (stereo not given in full) returned IDH1 mut inh inactive.
`COC(=O)N(C)C[C@@H]1OCc2cn(nn2)CCCC(=O)N([C@H](C)CO)C[C@H]1C` gave Tcruzi prolif inactive, IDH1 mut inh inactive and Pf Dd2 inh inactive.
`COCc1cn([C@@H]2C[C@@H]3O[C@H](CO)CC[C@@H]3O[C@@H]2CCc2ccc(-c3ccc(OC)cc3)cc2)nn1` gave Pf Dd2 inh -94.
COc1ccc(C(=O)Nc2ccc(Cc3ccc(NC(=O)c4ccc(OC)cc4)c(O)c3)cc2O)cc1 was read as IDH1 mut inh inactive.
For C[C@@H]1CN([C@H](C)CO)C(=O)c2cccc(NC(=O)CCCCCC(=O)Nc3ccccc3N)c2O[C@@H]1CN(C)S(=O)(=O)c1ccccc1 the results were IDH1 mut inh inactive, KDM4C inh inactive and Pf Dd2 inh -89.
C[C@@H]1CN([C@H](C)CO)C(=O)c2cc(NC(=O)Nc3ccccc3)ccc2O[C@@H](C)CCCCO[C@H]1CN(C)S(=O)(=O)c1ccc(Cl)cc1 was read as Tcruzi prolif inactive, IDH1 mut inh inactive, KDM4C inh inactive and Pf Dd2 inh -81.3.
Screening N#Cc1ccc(-c2ccc(C3[C@@H]4CN(Cc5ccccc5F)C[C@H]3N4)cc2)cc1 (stereo not given in full) returned KDM4C inh inactive and Pf Dd2 inh -89!.
`CNC[C@@H]1OCCCC[C@H](C)Oc2ccc(NS(=O)(=O)c3ccc(C)cc3)cc2C(=O)N([C@@H](C)CO)C[C@H]1C` gave Tcruzi prolif inactive, KDM4C inh inactive and Pf Dd2 inh inactive.
`COc1ccc2c3c(n(C)c2c1)[C@@H](CO)N(C(=O)Nc1ccc(F)cc1)CC31CN(C(=O)c2ccccc2F)C1` gave KDM4C inh inactive and Pf Dd2 inh -91.8.
For C[C@H](CO)N1C[C@H](C)[C@@H](CN(C)Cc2ccc(-c3ccccc3)cc2)Oc2ccc(NC(=O)C3CCCCC3)cc2C1=O the results were Tcruzi prolif inactive, KDM4C inh inactive and Pf Dd2 inh inactive.
Screening COc1ccc2c3c(n(C)c2c1)[C@H](CO)N(C(=O)Nc1ccc(F)cc1)CC31CN(Cc2cccnc2)C1 returned KDM4C inh inactive and Pf Dd2 inh -89.4.
Screening COC(=O)C(O)(c1ccc(NC(=S)NC(=O)c2ccc(Cl)cc2Cl)c(OC)c1)C(F)(F)F (stereo not given) returned IDH1 mut inh inactive.
Screening COc1ccccc1NC(=O)N(C)C[C@@H]1OCc2ccccc2-c2ccccc2C(=O)N([C@@H](C)CO)C[C@H]1C returned Tcruzi prolif inactive, KDM4C inh inactive and Pf Dd2 inh -86.
Screening O=C(NO)c1cccc(C(=O)N/N=C/c2ccc(OCc3ccccc3)cc2O)c1 returned IDH1 mut inh inactive.
Screening C[C@@H]1CCCCO[C@H](CN(C)C(=O)Nc2cccc3ccccc23)[C@@H](C)CN([C@@H](C)CO)C(=O)c2cc(NC(=O)C3CCCCC3)ccc2O1 returned Tcruzi prolif inactive, KDM4C inh inactive and Pf Dd2 inh -85.
CC(C)C#Cc1ccc2c(c1)O[C@H](CN(C)C(=O)C1CCCCC1)[C@H](C)CN([C@@H](C)CO)S2(=O)=O was read as Tcruzi prolif inactive, IDH1 mut inh inactive, KDM4C inh inactive and Pf Dd2 inh inactive.
`C[C@H]1CN([C@@H](C)CO)C(=O)c2cccc(NC(=O)Nc3ccc(C(F)(F)F)cc3)c2O[C@@H]1CN(C)S(=O)(=O)c1ccc(F)cc1` gave Tcruzi prolif inactive, KDM4C inh inactive and Pf Dd2 inh inactive.
For C[C@@H]1CCCCO[C@@H](CN(C)C(=O)C2CCCCC2)[C@H](C)CN([C@@H](C)CO)C(=O)c2cc(NS(=O)(=O)c3cccs3)ccc2O1 the results were Tcruzi prolif inactive, IDH1 mut inh inactive, KDM4C inh inactive and Pf Dd2 inh inactive.
For CC(C)N(C(=O)NC(=O)c1ccc(F)cc1F)C(C)C the results were IDH1 mut inh inactive.
Screening CCCN(C)C[C@H]1Oc2cc(C#CC3CCCC3)ccc2S(=O)(=O)N([C@H](C)CO)C[C@H]1C returned Tcruzi prolif inactive, IDH1 mut inh inactive, KDM4C inh inactive and Pf Dd2 inh -84.
Screening CCC(=O)NC[C@H]1[C@@H](c2ccc(-c3cccc(F)c3)cc2)[C@H](CO)N1C(=O)CC returned Tcruzi prolif inactive, KDM4C inh inactive and Pf Dd2 inh inactive.
For C[C@@H]1CN([C@H](C)CO)C(=O)c2cccc(NC(=O)CCCCCC(=O)Nc3ccccc3N)c2O[C@H]1CN(C)Cc1ccc2c(c1)OCO2 the results were IDH1 mut inh inactive, KDM4C inh inactive and Pf Dd2 inh -90.
CCOC(=O)c1c(-c2ccc(C)cc2)csc1NC(=O)C1COc2ccccc2O1 (stereo not given) was read as IDH1 mut inh inactive.
COc1ccc(S(=O)(=O)Nc2ccc3c(c2)CC(=O)N([C@H](C)CO)C[C@H](C)[C@H](CN(C)S(=O)(=O)c2ccc(C)cc2)O3)cc1 was read as Tcruzi prolif inactive, IDH1 mut inh inactive, KDM4C inh inactive and Pf Dd2 inh -86.3.
`C[C@@H]1CCCCO[C@H](CN(C)C(=O)Nc2ccc(C(F)(F)F)cc2)[C@H](C)CN([C@@H](C)CO)C(=O)c2cc(N(C)C)ccc2O1` gave Tcruzi prolif inactive, IDH1 mut inh inactive, KDM4C inh inactive and Pf Dd2 inh inactive.
`O=C(Nc1ccccc1)N1CCCCN2[C@@H](CO)[C@@H](c3ccc(-c4ccccc4)cc3)[C@@H]2C1` gave Tcruzi prolif inactive, KDM4C inh inactive and Pf Dd2 inh inactive.
For Cc1ccccc1NC(=O)CSc1ncnc2scc(-c3ccc(Cl)cc3)c12 the results were IDH1 mut inh inactive.
For O=C(C[C@@H]1CC[C@@H]2[C@H](COC[C@H](O)CN2Cc2cccc(C(F)(F)F)c2)O1)NCc1ccc(Cl)cc1 the results were Tcruzi prolif inactive, KDM4C inh inactive and Pf Dd2 inh inactive.
Screening COc1ccccc1C#Cc1ccc([C@@H]2[C@H](CO)N3CCCCN(C(=O)C4CCC4)C[C@@H]23)cc1 returned Tcruzi prolif inactive, KDM4C inh inactive and Pf Dd2 inh inactive.
Screening CCC(=O)N1[C@H](CO)[C@@H](c2ccccc2-c2cccc(C)c2)[C@@H]1C#N returned KDM4C inh inactive and Pf Dd2 inh -86.3.
For Cc1ccnc(NC(c2cccc(Cl)c2)c2ccc3ccc(C)nc3c2O)c1 (stereo not given) the results were IDH1 mut inh inactive.
COCc1cn([C@@H]2C[C@@H]3O[C@@H](CO)CC[C@@H]3O[C@@H]2CCc2ccc(-c3ccc(OC)cc3)cc2)nn1 was read as Pf Dd2 inh -84.
Screening CSc1ccccc1NC(=O)CSc1nnnn1-c1ccccc1F returned IDH1 mut inh inactive.
